Test results reported in ChEMBL document CHEMBL1687719, “Absence of CD4+ T lymphocytes, CD8+ T lymphocytes, or B lymphocytes has different effects on the efficacy of posaconazole and benznidazole in treatment of experimental acute Trypanosoma cruzi infection” (2009).
The source made the active and inactive calls. The calls are words filed in the database; no cut-off is given here.

Columns and labels:
Trypanosoma cruzi [1] = assay: Antitrypanosomal activity against Trypanosoma cruzi Y infected in CD4+ T-lymphocyte knockout C57BL/6 mouse assessed as reactivation of parasite in mouse at 20 mg/kg/day, po administered twice daily for 20 consecutive days measured 60 days post infection; assay type: functional, organism-based
Procedure, shortened: (§1)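 Ip infection was 5,000 Y-strain blood trypomastigotes. From 4 dpi mice got 20 mg/kg/day orally in two daily doses (2% methylcellulose/0.5% Tween 80) for 20 days. Fresh tail blood was examined microscopically, daily from 4–16 dpi and every other day to 60 dpi. Reactivation was scored as return of patent parasitemia after treatment. Parasitemia curves were compared by Mann-Whitney.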

Trypanosoma cruzi [2] = assay: Antitrypanosomal activity against Trypanosoma cruzi Y infected in CD8+ T-lymphocyte knockout C57BL/6 mouse assessed as occurrence of subpatent level of parasitemia at 20 mg/kg/day, po administered twice daily for 20 consecutive days measured 60 days post infection; assay type: functional, organism-based; procedure, shortened: as §1
Trypanosoma cruzi [3] = assay: Antitrypanosomal activity against Trypanosoma cruzi Y infected in CD4+ T-lymphocyte knockout C57BL/6 mouse assessed as cure rate in mouse at 20 mg/kg/day, po administered twice daily for 20 consecutive days measured 60 days post infection; assay type: functional
Procedure, shortened: (§2)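 Wild-type or knockout mice got 5,000 Y-strain blood trypomastigotes ip. Oral dosing ran from 4 dpi for 20 days: 20 mg/kg/day in two doses, in 2% methylcellulose plus 0.5% Tween 80. Cure meant no parasitemia on fresh tail blood up to 60 dpi and a negative hemoculture: 0.5 ml orbital blood in LIT medium, 28°C, 30–60 days, checked by microscopy. Rates compared by chi-square/Bonferroni.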

Trypanosoma cruzi [4] = assay: Antitrypanosomal activity against Trypanosoma cruzi Y infected in C57BL/6 mouse assessed as mean survival time at 20 mg/kg/day, po administered twice daily for 20 consecutive days measured 60 days post infection; assay type: functional
Procedure, shortened: (§3)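 Mice were infected ip with 5,000 Y-strain blood trypomastigotes. Oral treatment began at 4 dpi at 20 mg/kg/day, split into two daily doses, suspended in 2% methylcellulose with 0.5% Tween 80, for 20 days. Survival was recorded to 60 dpi, giving rate and mean survival time. Untreated and vehicle-treated infected controls were included. Chi-square/Bonferroni comparison.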

Trypanosoma cruzi [5] = assay: Antitrypanosomal activity against Trypanosoma cruzi Y infected in CD8+ T-lymphocyte knockout C57BL/6 mouse assessed as mean survival time at 20 mg/kg/day, po administered twice daily for 20 consecutive days measured 60 days post infection; assay type: functional; procedure, shortened: as §3
Trypanosoma cruzi [6] = assay: Antitrypanosomal activity against Trypanosoma cruzi Y infected in CD8+ T-lymphocyte knockout C57BL/6 mouse assessed as increase in survival of mouse at 20 mg/kg/day, po administered twice daily for 20 consecutive days measured 60 days post infection; assay type: functional; settings: 1440 h; procedure, shortened: as §3
Trypanosoma cruzi [7] = assay: Antitrypanosomal activity against Trypanosoma cruzi Y infected in B-lymphocyte knockout C57BL/6 mouse assessed as increase in survival of mouse at 20 mg/kg/day, po administered twice daily for 20 consecutive days measured 60 days post infection; assay type: functional; settings: 1440 h; procedure, shortened: as §3
Trypanosoma cruzi [8] = assay: Antitrypanosomal activity against Trypanosoma cruzi Y infected in C57BL/6 mouse assessed as increase in survival of mouse at 20 mg/kg/day, po administered twice daily for 20 consecutive days measured 60 days post infection; assay type: functional; settings: 1440 h; procedure, shortened: as §3
Trypanosoma cruzi [9] = assay: Antitrypanosomal activity against Trypanosoma cruzi Y infected in CD8+ T-lymphocyte knockout C57BL/6 mouse assessed as cure rate in mouse at 20 mg/kg/day, po administered twice daily for 20 consecutive days measured 60 days post infection; assay type: functional; procedure, shortened: as §2
Trypanosoma cruzi [10] = assay: Antitrypanosomal activity against Trypanosoma cruzi Y infected in B-lymphocyte knockout C57BL/6 mouse assessed as mean survival time at 20 mg/kg/day, po administered twice daily for 20 consecutive days measured 60 days post infection; assay type: functional; procedure, shortened: as §3
Trypanosoma cruzi [11] = assay: Antitrypanosomal activity against Trypanosoma cruzi Y infected in B-lymphocyte knockout C57BL/6 mouse assessed as number of mouse with reactivation of infection at 20 mg/kg/day, […] for 20 consecutive days measured 22 days post infection; assay type: functional, organism-based
Trypanosoma cruzi [12] = assay: Antitrypanosomal activity against Trypanosoma cruzi Y infected in CD8+ T-lymphocyte knockout C57BL/6 mouse assessed as occurrence of low level of circulating parasites at 20 mg/kg/day, po administered twice daily for 20 consecutive days measured 25 days post infection; assay type: functional, organism-based; procedure, shortened: as §1
Trypanosoma cruzi [13] = assay: Antitrypanosomal activity against Trypanosoma cruzi Y infected in C57BL/6 mouse assessed as cure rate in mouse at 20 mg/kg/day, po administered twice daily for 20 consecutive days measured 60 days post infection; assay type: functional; procedure, shortened: as §2
Trypanosoma cruzi [14] = assay: Antitrypanosomal activity against Trypanosoma cruzi Y infected in CD4+ T-lymphocyte knockout C57BL/6 mouse assessed as reactivation of parasite in mouse at 20 mg/kg/day, po administered twice daily for 20 consecutive days measured 7 days post infection; assay type: functional, organism-based; procedure, shortened: as §1
Trypanosoma cruzi [15] = assay: Antitrypanosomal activity against Trypanosoma cruzi Y infected in CD8+ T-lymphocyte knockout C57BL/6 mouse assessed as number of mouse with reactivated parasite at 20 mg/kg/day, po administered twice daily for 20 consecutive days measured 60 days post infection; assay type: functional; procedure, shortened: as §1
Trypanosoma cruzi [16] = assay: Antitrypanosomal activity against Trypanosoma cruzi Y infected in CD4+ T-lymphocyte knockout C57BL/6 mouse assessed as increase in survival of mouse at 20 mg/kg/day, po administered twice daily for 20 consecutive days measured 60 days post infection; assay type: functional; settings: 1440 h; procedure, shortened: as §3
Trypanosoma cruzi [17] = assay: Antitrypanosomal activity against Trypanosoma cruzi Y infected in B-lymphocyte knockout C57BL/6 mouse assessed as cure rate in mouse at 20 mg/kg/day, po administered twice daily for 20 consecutive days measured 60 days post infection; assay type: functional; procedure, shortened: as §2
Trypanosoma cruzi [18] = assay: Antitrypanosomal activity against Trypanosoma cruzi Y infected in CD4+ T-lymphocyte knockout C57BL/6 mouse assessed as reactivation of parasite in mouse at 100 mg/kg/day, po administered once daily for 20 consecutive days measured 60 days post infection; assay type: functional, organism-based
Procedure, shortened: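 Ip infection was 5,000 Y-strain blood trypomastigotes. Oral dosing at 100 mg/kg/day, once daily in gum arabic water, ran from 4 dpi for 20 days. Parasitemia was read by microscopy of fresh tail blood, daily from 4–16 dpi, then every other day to 60 dpi. Reactivation was scored as patent parasitemia returning after treatment ended.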

Trypanosoma cruzi [19] = assay: Antitrypanosomal activity against Trypanosoma cruzi Y infected in CD4+ T-lymphocyte knockout C57BL/6 mouse assessed as mean survival time at 20 mg/kg/day, po administered twice daily for 20 consecutive days measured 60 days post infection; assay type: functional; procedure, shortened: as §3

`CC[C@@H]([C@H](C)O)n1ncn(-c2ccc(N3CCN(c4ccc(OC[C@@H]5CO[C@@](Cn6cncn6)(c6ccc(F)cc6F)C5)cc4)CC3)cc2)c1=O` [POSACONAZOLE] was tested, and the Activity (Trypanosoma cruzi [1]) was “inactive”, the Activity (Trypanosoma cruzi [2]) was “Active” and the Activity (Trypanosoma cruzi [3]) was 0%. The MST (Trypanosoma cruzi [4]) was greater than 60 days, the MST (Trypanosoma cruzi [5]) was 59.6 days and the survival at 20 mg/kg/day (Trypanosoma cruzi [6]) was 81%. For the same compound, the survival at 20 mg/kg/day (Trypanosoma cruzi [7]) was 100%, the survival at 20 mg/kg/day (Trypanosoma cruzi [8]) was 100% and the Activity (Trypanosoma cruzi [9]) was 31%. The MST (Trypanosoma cruzi [10]) was greater than 60 days, the Activity (Trypanosoma cruzi [11]) was “Active” and the Activity (Trypanosoma cruzi [12]) was “Active”. The Activity (Trypanosoma cruzi [13]) was 89%, the Activity (Trypanosoma cruzi [14]) was “inactive” and the Activity (Trypanosoma cruzi [15]) was 13%. The survival at 20 mg/kg/day (Trypanosoma cruzi [16]) was 6%, the Activity (Trypanosoma cruzi [17]) was 71% and the Activity (Trypanosoma cruzi [18]) was “inactive”. It also gave an MST (Trypanosoma cruzi [19]) of 50.5 days.
